Compound activity: PubChem BioAssay, Sanford-Burnham Center for Chemical Genomics
Compounds with a hit are over-represented: about 2.3% of the library has one in this group of screens.
Rpn11 block – blocks the human proteasome subunit Rpn11; inhibition, % at 20 µM; hit rate 0.59% among 360,000; AID 588493; human 26S proteasome, Ub4-pepOG fluorescence polarization; 20S core pre-blocked with epoxomicin;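 active means inhibition at 20 µM, scaled to each plate's controls, above about 33%, limit read from the data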
Target sequence (O00487 whole entry, looked up): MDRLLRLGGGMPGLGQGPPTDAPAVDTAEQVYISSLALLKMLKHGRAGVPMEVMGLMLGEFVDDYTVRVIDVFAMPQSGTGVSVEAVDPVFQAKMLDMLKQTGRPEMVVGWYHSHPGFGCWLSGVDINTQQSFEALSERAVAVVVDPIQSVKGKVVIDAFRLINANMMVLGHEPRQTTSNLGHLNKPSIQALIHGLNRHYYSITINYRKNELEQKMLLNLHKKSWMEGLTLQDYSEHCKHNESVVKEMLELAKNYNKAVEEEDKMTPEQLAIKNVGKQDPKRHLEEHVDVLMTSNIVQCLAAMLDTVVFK
SUMO1 PPI mod – SUMO1-SIM interaction modulation; SUMO1 binding to a labelled peptide, TR-FRET, 1 h; AID 602429; hit rate 0.33% among 360,000; inhibition, % at 20 µM; P63165; in the data active means inhibition above about 37%
Target sequence (P63165 whole entry, looked up): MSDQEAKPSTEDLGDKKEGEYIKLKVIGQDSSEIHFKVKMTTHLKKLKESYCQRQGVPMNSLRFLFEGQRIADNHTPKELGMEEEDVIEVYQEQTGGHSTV
SKN-1 inh – C. elegans SKN-1 inhibition; C. elegans VP596 Pgst-4::GFP/RFP ratio, acrylamide-induced, 24 h; inhibition, % at 21.8 µM; hit rate 0.49% among 360,000; AID 624304;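 active means interference check ratio from 0.5 to 1.5 plus GFP to RFP signal ratio inhibition reaching or exceeding a fixed threshold, cut at about 30% in these data, passing the limit was not always enough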
DNMT1 block – inhibitors of human DNMT1; P26358; DNMT1 molecular beacon, Hinp1I cleavage, fluorescence; inhibition (reported as % activation of signal), % at 10 µM; hit rate 0.83% among 360,000; in the data active means inhibition above about 50%
MT1-MMP act inh – inhibitors of human MT1-MMP activation; P50281; HT1080 RFP-PRO-GFP cells, GFP/RFP ratio fluorescence, overnight; percent of plate control window, DMSO zero; GFP/RFP ratio change, % at 20 µM; hit rate 0.061% among 360,000; AID 651647;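 active means GFP/RFP ratio change of at least 30% with cell ATP level not reduced by more than half and red fluorescence within 50% of control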
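Assay system – RFP-PRO-GFP reporter HT1080 cells · Compound dosing – single dose of 20 µM compound, 1% DMSO final · Incubation – overnight compound exposure at 37 °C · Measure – GFP/RFP fluorescence ratio · Benchmarks – DMSO wells and RFP-L50D-GFP cells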
CSN inh – blocks human CSN-mediated cullin deneddylation; hit rate 0.38% among 360,000; Q92905; AID 651999; Purified CSN, SCF-Nedd8-OG deneddylation, fluorescence polarization; inhibition, % at 12.5 µM;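 active means pattern-corrected inhibition above about 35%, with an unprinted fluorescence ratio check between 0.5 and 1.5, limit read from the data, passing the limit was not always enough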;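 further: 0% = enzyme with substrate and 100% = substrate without enzyme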
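Material: purified human Csn5 enzyme expressed in HEK293T cells / Medium: Tris buffer pH 7.5, NaCl, DTT, Tween-20, trehalose, ovalbumin / Compound dosing: 12.5 µM single point / Schedule: 90 min incubation of compound, enzyme and substrate at room temperature / Signal: fluorescence polarization of the substrate / Control set: no-enzyme wells high, enzyme-with-substrate wells low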
An asterisk follows results filed as active.

For Cc1cc(C(=O)CSc2nnc(C3COc4ccccc4O3)n2C)c(C)n1-c1ccc(F)cc1 (stereo unspecified) the results were Rpn11 block -1, SUMO1 PPI mod -3, SKN-1 inh 48*, DNMT1 block -4, MT1-MMP act inh -3 and CSN inh 1.
For Cc1onc(-c2ccccc2Cl)c1C(=O)NCCn1c(C)cc2ccccc21 the results were Rpn11 block -1, SUMO1 PPI mod -3, SKN-1 inh 45, DNMT1 block -15, MT1-MMP act inh 40* and CSN inh 3.
Cc1ccc(CSc2nnc(SCC(=O)N/N=C/C=C/c3ccccc3[N+](=O)[O-])s2)cc1 was read as Rpn11 block 7, SUMO1 PPI mod -4, SKN-1 inh -5, DNMT1 block -1, MT1-MMP act inh 6 and CSN inh -11.
CSCCOC(=O)c1[nH]c2c(c1C)C(=O)CC(c1ccco1)C2 (stereo unspecified) was read as Rpn11 block -23, SUMO1 PPI mod 4, SKN-1 inh 7, DNMT1 block 29, MT1-MMP act inh 1 and CSN inh 5.
`COc1ccc(C2=Nc3ccccc3N(C(=O)c3cccnc3)C2C(=O)NC(C)(C)C)cc1` (stereo unspecified) gave SUMO1 PPI mod -18, SKN-1 inh -5, MT1-MMP act inh -1 and CSN inh 0.
Cn1c(SCC(=O)N/N=C/C=C\c2ccco2)nc2ccccc21 was read as Rpn11 block -26, SUMO1 PPI mod 16, SKN-1 inh -2, DNMT1 block 54*, MT1-MMP act inh -3 and CSN inh 23.
`N=C1/C(=C\c2ccc(Br)o2)C(=O)N=C2SC(CC(=O)N3CCOCC3)=NN12` gave Rpn11 block 3, SUMO1 PPI mod 28, SKN-1 inh 15, DNMT1 block 47, MT1-MMP act inh 11 and CSN inh 18.
Screening COc1ccccc1CN(Cc1cc2c(C)ccc(C)c2[nH]c1=O)Cc1nnnn1Cc1ccco1 returned Rpn11 block 8, SUMO1 PPI mod 6, SKN-1 inh 37*, DNMT1 block -6, MT1-MMP act inh -14 and CSN inh 1.
Screening Cn1c(Cc2ccccc2)nc(=O)c2ccccc21 returned Rpn11 block -22, SUMO1 PPI mod 0, SKN-1 inh 18, DNMT1 block 0, MT1-MMP act inh 4 and CSN inh 0.
For N#Cc1cccc(C(=O)C(=O)N2CCN(C(=O)OCc3ccccc3)CC2)c1 the results were SUMO1 PPI mod 1, SKN-1 inh -11, MT1-MMP act inh 4 and CSN inh 2.
For Cc1ccc(F)c(S(=O)(=O)NC(=O)C2(C)CCN2C(=O)CC(c2ccccc2)c2ccccc2)c1 (stereo unspecified) the results were Rpn11 block -1, SUMO1 PPI mod 4, SKN-1 inh 6, DNMT1 block -2, MT1-MMP act inh 3 and CSN inh -3.
`Cc1cc(O)ccc1Nc1cc(-c2cccc(N(C)C)c2)ncn1` gave Rpn11 block 0, SUMO1 PPI mod 5, SKN-1 inh 19, DNMT1 block 3, MT1-MMP act inh 3 and CSN inh 0.
FC(F)(F)c1cccc(-c2nc(-c3ccncc3)no2)c1 was read as Rpn11 block -6, SUMO1 PPI mod 0, SKN-1 inh 50*, DNMT1 block -3, MT1-MMP act inh 1 and CSN inh -1.
Screening COc1cc(OC)cc(-c2noc(-c3csc([C@@H]4C[C@H](O)[C@@H](CO)O4)n3)n2)c1 returned Rpn11 block 4, SUMO1 PPI mod 0, SKN-1 inh 6, DNMT1 block 1, MT1-MMP act inh 6 and CSN inh -10.
Screening COC[C@H]1CCCN1c1ccc2c(c1)O[C@H](COCc1ccccc1)CN([C@H](C)c1ccccc1)S2(=O)=O returned SUMO1 PPI mod 4, SKN-1 inh 5, MT1-MMP act inh -3 and CSN inh -3.
For Clc1ccc(-c2nnc(-c3ccccc3Cl)o2)cc1 the results were Rpn11 block -3, SUMO1 PPI mod -5, SKN-1 inh 62*, DNMT1 block 1, MT1-MMP act inh 1 and CSN inh -1.
Screening CC(=O)Nc1cc(NC(C)=O)cc(C(=O)OCC(=O)N2CC(C)OC(C)C2)c1 (stereo unspecified) returned Rpn11 block 0, SUMO1 PPI mod 7, SKN-1 inh 36*, DNMT1 block 1, MT1-MMP act inh 2 and CSN inh -1.
For Brc1ccc(Oc2nnnn2-c2ccccc2)cc1 the results were Rpn11 block -3, SUMO1 PPI mod 10, SKN-1 inh 37*, DNMT1 block 0, MT1-MMP act inh 2 and CSN inh -4.
`COc1ccc(CC(=O)NC(C)(C)CC(C)=O)cc1OC` gave Rpn11 block -4, SUMO1 PPI mod -1, SKN-1 inh 8, DNMT1 block 3, MT1-MMP act inh 0 and CSN inh 4.
For C#CCOCCOCCOCCNc1nc(N2CCN(C(=O)CCCCCCCCCCNC(=O)[C@@H](CCC(=O)O)n3cc(CCCCCN)nn3)CC2)nc(N2CCN(C(=O)CCCCCCCCCCNC(=O)[C@H](CCCCN)n3cc(C[C@@H](C)CC)nn3)CC2)n1 the results were Rpn11 block -1, SUMO1 PPI mod -184, SKN-1 inh 9, DNMT1 block -142, MT1-MMP act inh 5 and CSN inh 4.
For CC(O)(c1cccc(F)c1)c1nc(-c2cc(F)cc(F)c2)cs1 (stereo unspecified) the results were Rpn11 block 2, SUMO1 PPI mod -5, SKN-1 inh 23, DNMT1 block 10, MT1-MMP act inh 1 and CSN inh -2.
For Cc1cc(/C=C2/SC(=S)N(c3cccc(C(F)(F)F)c3)C2=O)c(C)n1-c1cccnc1 the results were Rpn11 block 37, SUMO1 PPI mod -13, SKN-1 inh 2, DNMT1 block 51*, MT1-MMP act inh -49 and CSN inh 53*.
Screening COc1cccc(-c2nnc3n2N=C(c2cccc(Br)c2)CS3)c1 returned Rpn11 block -2, SUMO1 PPI mod 49*, SKN-1 inh 25, DNMT1 block 29, MT1-MMP act inh 1 and CSN inh 8.
Screening O=C(O)/C=C/c1ccc2ccccc2n1 returned Rpn11 block -2, SUMO1 PPI mod -7, SKN-1 inh 6, DNMT1 block 3, MT1-MMP act inh 1 and CSN inh -2.
For CN(C)c1ccc(N/C=C/C(=O)c2ccc(F)cc2)cc1 the results were Rpn11 block 46*, SUMO1 PPI mod -12, SKN-1 inh 11, DNMT1 block 6, MT1-MMP act inh -13 and CSN inh 13.
`O=C(NC(=S)Nc1ccc(-c2ccc(CO)o2)cc1)c1cccs1` gave Rpn11 block 34, SUMO1 PPI mod 22, SKN-1 inh 3, DNMT1 block 77*, MT1-MMP act inh -5 and CSN inh 40*.
Screening CCNc1nc(NCC)n2c(SCC(=O)Nc3ccc(F)cc3)nnc2n1 returned Rpn11 block -10, SUMO1 PPI mod 11, SKN-1 inh 1, DNMT1 block 55*, MT1-MMP act inh -1 and CSN inh 4.
For COc1ccc2nc(N3CCCCC3)c(/C=C3\SC(=S)NC3=O)cc2c1 the results were Rpn11 block 71*, SUMO1 PPI mod 13, SKN-1 inh 59, DNMT1 block -10, MT1-MMP act inh -18 and CSN inh 17.
